# procasp3 activ – procaspase-3 (human) activation; 0.11% of 330,000 active; recombinant procaspase-3 D3A, Ac-DEVD-pNA absorbance 405 nm; activation, % at 8.5 µM; AID 463141; P42574;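 active = activation above the mean of all tested compounds plus 3 SD, cut at about 21% in these data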;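 note: 0% = DMSO alone and 100% = DMSO wells spiked with extra 5 µM PC-3 D3A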
#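 Test system: Procaspase-3 D3A mutant; medium: Zinc-free HEPES/NaCl buffer with 0.01% Triton X-100 at pH 7.4; reagent: DEVD-pNA substrate; doses: one concentration, 8.5 µM nominal, 0.8% DMSO; times: 1 h preincubation plus 2 h reaction at 25 °C; signal: Epi-absorbance at 405 nm of released p-nitroaniline, 0 and 120 min; replicates: singlicate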
# CR mimetic SO – caloric restriction mimetics inhibiting age-related superoxide in yeast; superoxide response (% of plate mean), % at 10 µM; 0.18% of 330,000 active; S. cerevisiae aged cells, superoxide DHE fluorescence; active compounds read low;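 active = superoxide response under a set limit, about three screen SD below normal, cut at about 65% in these data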;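 note: yeast aged for seven days with compound at 30 °C before DHE staining; 100% = average MFI of all compound-treated wells on the plate with controls excluded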
# ARFGAP1 inhibitor – inhibitors of rat ARFGAP1 | Q62848 | Arfgap1-stimulated ARF1 GTP hydrolysis, GDP FP detection | inhibition, % at 16.5 µM | 0.26% of 360,000 active | AID 651572;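 active = inhibition above a per-plate limit, mean inhibition of low control wells plus 3 SD, cut at about 25% in these data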;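 note: 0% = DMSO wells with enzyme and 100% = wells lacking Arfgap1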
# Target sequence (Q62848 1-136 limits assumed): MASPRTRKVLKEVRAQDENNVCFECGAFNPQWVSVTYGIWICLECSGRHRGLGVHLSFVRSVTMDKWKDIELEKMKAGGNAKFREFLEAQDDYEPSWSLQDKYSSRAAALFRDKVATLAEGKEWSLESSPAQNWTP
#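 Material: rat Arfgap1 GAP domain (His6, aa 1-136), purified enzyme. Also added: human ARF1(Δ1-17)-GTP substrate. Compound dosing: 16.5 µM single point, 1.26% DMSO. Timing: enzyme reaction 120 min at 25 °C after 20 min preincubation. Signal: GDP detection by fluorescence polarization. Read-out basis: percent inhibition of GAP-stimulated GDP formation, scaled between DMSO and no-Arfgap1 medians.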
# ASAP1 inh – ASAP1 ArfGAP inhibition. Q9ULH1. ASAP1-stimulated ARF1 GTP hydrolysis, GDP FP detection. inhibition, % at 16.5 µM. 0.19% of 360,000 active. AID 624377; in the data active = inhibition above about 25%;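 note: 0% = vehicle with enzyme and substrate and 100% = no enzyme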
# LANA-H2B inh – blocks KSHV LANA binding to histone H2A/H2B; Q9QR71; cell-free LANA-H2A/H2B peptide, fluorescence polarization; inhibition, % (concentration not given with the values); 0.6% of 320,000 active; AID 2629; in the data active = inhibition mostly above about 10%, no sharp cut-off; inactive = mostly below about 6.7%
# procasp7 counter – activates human procaspase-7, counter-screen for procaspase-3 activators | P55210 | recombinant procaspase-7, Ac-DEVD-pNA absorbance 405 nm; D23A/D198A/D206A triple mutant, cannot self-cleave; scale: DMSO 0, 5 µM enzyme 100 | activation, % at 8.5 µM | 0.093% of 330,000 active | AID 463210;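 active = percent activation above the screen-wide mean plus 3 SD, cut at about 25% in these data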
# Target sequence (P55210 whole entry D23A/D198A/D206A): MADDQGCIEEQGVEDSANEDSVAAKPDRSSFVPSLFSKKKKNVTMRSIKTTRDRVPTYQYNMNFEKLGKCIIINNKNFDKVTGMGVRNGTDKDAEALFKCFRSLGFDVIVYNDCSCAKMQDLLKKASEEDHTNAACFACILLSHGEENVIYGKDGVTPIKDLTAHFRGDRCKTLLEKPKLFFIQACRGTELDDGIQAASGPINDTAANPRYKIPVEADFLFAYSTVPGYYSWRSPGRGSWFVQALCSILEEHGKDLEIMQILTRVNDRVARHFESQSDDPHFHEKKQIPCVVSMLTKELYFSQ
#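 System: Uncleavable procaspase-7 mutant enzyme; Amount: 2 µM procaspase-7 mutant as dispensed; Schedule: 1 h compound preincubation, 2 h substrate cleavage, 25 °C; Measured by: 405 nm absorbance of p-nitroaniline; Evaluation: percent activation from buffer-corrected 0–120 min absorbance change; Control set: low DMSO alone, high DMSO plus 5 µM PC-7.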
# Active calls of the source: *; x = no result shown; + = active, no number. Rows were chosen to be rich in hits. Some 1.2% of all compounds tested hit in one or more screens of this group.
SMILES,procasp3 activ,CR mimetic SO,ARFGAP1 inhibitor,ASAP1 inh,LANA-H2B inh,procasp7 counter
Cc1cc(NC(=O)CN2CCCC2c2nc3ccccc3s2)no1 (stereo not drawn),7,91,11,-5,15*,10
N=c1oc2ccc3ccccc3c2cc1-c1nc(-c2ccccc2)cs1,-16,94,-14,-16,6,-21
O=C(NNC(=O)c1ccc(F)c(S(=O)(=O)N2CCOCC2)c1)c1ccc(Br)cc1,6,86,-14,9,2,2
COc1ccc(/C=C/C(=O)NC(=S)NNC(=O)Cc2cccs2)cc1,0,58*,-1,8,5,-2
CC(C)NC(=O)C(=O)NCCc1ccc(Cl)cc1,-9,97,-7,7,3,4
Cc1cc(Sc2nc(N(C)C)nc(N(C)C)n2)nc(Cl)n1,1,86,4,3,-4,2
CC(C)OC(=O)c1cc(=O)[nH]c2ccccc12,2,99,-3,-8,2,1
CC1CC(C)(C)NC(=S)N1CCC(=O)N1CCc2ccccc21 (stereo not drawn),2,88,-12,2,9,5
O=C(NCCNc1ccc(Cl)cc1[N+](=O)[O-])c1cccnc1,1,89,7,6,12*,3
CCCNC(=O)C1(C)CCCN(Cc2cc(-c3ccccc3)n(C)n2)C1 (stereo not drawn),x,x,-9,-12,x,x
C/C(=N/NC(=O)c1cc(-c2cccc([N+](=O)[O-])c2)n[nH]1)c1cccc(O)c1,4,100,12,4,15*,10
CCOCCCNC(=O)C(NC(=O)c1ccccn1)c1ccc(C)cc1 (stereo not drawn),8,100,15,9,12*,6
Cc1nnsc1C(=O)NNc1ccc(C(C)(C)C)cc1,-9,90,9,-7,7,-23
O=C(Nc1ncc2c(n1)CC(c1ccco1)CC2=O)c1ccccc1 (stereo not drawn),2,100,3,-2,44*,-10
COC(=O)N/N=C/c1cc(N=Nc2ccccc2)ccc1O,-10,116,8,-5,3,-12
O=C(NCC1CCN(C(=O)C(=O)c2cccs2)CC1)c1cccnc1,x,x,2,-8,x,x
CN1C(=O)c2cccc3c(Cl)ccc(c23)C1=O,8,86,14,-4,1,5
CNc1nc(-c2ccc(S(=O)(=O)N3CCCCC3)cc2)cs1,-6,131,-10,-9,15*,-16
O=C(Cc1ccccc1[N+](=O)[O-])NCCCN1CCOCC1,-2,99,3,-7,+,-1
COc1ccc(Nc2nc3ccccc3c(=O)[nH]2)cc1,3,94,4,-5,21*,6
COC(=O)C1=C(C)N(C)C(=NCc2cc(OC)c(OC)c(OC)c2)NC1c1ccc(C(F)(F)F)cc1 (stereo not drawn),x,x,7,-6,x,x
Cc1ccc(C)c(N2CCN(C(=O)c3cc4ccccn4n3)CC2)c1,-4,101,x,x,30*,9
CC(C)C(NCC(=O)Nc1ccccc1C(=O)NC1CC1)c1ccccc1 (stereo not drawn),16,96,0,7,2,8
N#Cc1ccccc1NCc1ccccc1,1,103,3,-3,15*,-8
O=C(c1ccccc1)[C@H]1[C@H](c2ccccc2)[C@@]2(N=C(c3ccccc3)OC2=O)C2c3ccccc3C=NN21 (stereo partly drawn),-4,105,x,x,0,-4
O=C(NCCO)c1cccc2c1-c1ccccc1C2=O,10,125,9,4,4,3
COc1ccc(C(=O)Nc2nc3ccccc3c(=O)[nH]2)cc1,4,94,8,-1,40*,-8
Nc1nc(Sc2c([N+](=O)[O-])cc(C(F)(F)F)cc2[N+](=O)[O-])n[nH]1,-5,115,-1,-9,-3,0
CN(C(=O)CN1C(=O)S/C(=C\c2ccc(Cl)cc2)C1=O)C1CCS(=O)(=O)C1 (stereo not drawn),2,84,5,5,11*,1
